Test results published in ChEMBL document CHEMBL1136789, “Synthesis and biological evaluation of new 2-(4,5-dihydro-1H-imidazol-2-yl)-3,4-dihydro-2H-1,4-benzoxazine derivatives” (J Med Chem, 2003).

Assays:
Rattus norvegicus [1] = test: Effect (25 mg/kg ip) on heart rate in anesthetized spontaneously hypertensive rats; format: functional
How it was run: (§1)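 Adult male SHR anaesthetised with sodium pentobarbital 50 mg/kg ip, left carotid catheter filled with heparinised saline. BP and HR (HR from pulse pressure) stabilised ≥40 min before a single ip dose, n=6/group. Vehicle 0.5% carboxymethylcellulose in water, 2.5 mL/kg. Recorded over 90 min. Output is the maximal change in MAP (mmHg) and HR (bpm) from pre-dose baseline, also as %. Repeated-measures ANOVA with Dunnett's tests.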

[2] = In vitro alpha-2 adrenergic receptor binding affinity was determined on calf frontal cortex membrane preparation; format: tissue-based, Bos taurus
Rattus norvegicus [3] = test: Effect (25 mg/kg ip) on mean arterial blood pressure in anesthetized spontaneously hypertensive rats; format: functional; how it was run: as §1
[4] = In vitro alpha-1 adrenergic receptor binding affinity was determined on calf frontal cortex membrane preparation; format: tissue-based, Bos taurus
How it was run: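 Calf frontal cortex membranes (0.5 mg protein/mL) incubated 40 min at 25 °C with 0.5 nM [3H]prazosin in 50 mM phosphate buffer with 10 mM MgCl2. Competitors at 10^-9 to 10^-4 M. Nonspecific binding set with 10 µM phentolamine. Stopped by rapid vacuum filtration through glass fibre filters, then washed three times with ice-cold buffer. Ki reported.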

Rattus norvegicus [5] = test: Effect at (25 mg/kg, ip) on heart rate in anesthetized spontaneously hypertensive rats; format: functional; how it was run: as §1
Rattus norvegicus [6] = test: Effect after 30 mg/kg, po, on mean arterial blood pressure in conscious spontaneously hypertensive rats; format: functional
How it was run: (§2)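 Studied conscious 24 h after surgery. Dosed by oral gavage after ≥40 min stabilisation, n=6/group. Vehicle 0.5% carboxymethylcellulose, 5 mL/kg. MAP and HR recorded over 24 h. Output is the maximal change from baseline (mmHg, bpm, %). Repeated-measures ANOVA with Dunnett's tests.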

Rattus norvegicus [7] = test: Effect after 10 mg/kg, po, on heart rate in conscious spontaneously hypertensive rats; format: functional; how it was run: as §2
Rattus norvegicus [8] = test: Effect after 10 mg/kg, po, on mean arterial blood pressure in conscious spontaneously hypertensive rats; format: functional; how it was run: as §2
Rattus norvegicus [9] = test: Effect after 30 mg/kg, po, on heart rate in conscious spontaneously hypertensive rats; format: functional; how it was run: as §2
Rattus norvegicus [10] = test: Effect after 100 mg/kg, po, on mean arterial blood pressure in conscious spontaneously hypertensive rats; format: functional; how it was run: as §2
Rattus norvegicus [11] = test: Effect after 100 mg/kg, po, on heart rate in conscious spontaneously hypertensive rats; format: functional; how it was run: as §2

Row | SMILES | Variation (Rattus norvegicus [1]) | Ki [2] | Max delta MAP (Rattus norvegicus [3]) | Variation (Rattus norvegicus [3]) | Ki [4] | Max delta HR (Rattus norvegicus [5]) | Max delta MAP (Rattus norvegicus [6]) | Variation (Rattus norvegicus [6]) | Max delta HR (Rattus norvegicus [7]) | Variation (Rattus norvegicus [7]) | Max delta MAP (Rattus norvegicus [8]) | Variation (Rattus norvegicus [8]) | Max delta HR (Rattus norvegicus [9]) | Variation (Rattus norvegicus [9]) | Max delta MAP (Rattus norvegicus [10]) | Variation (Rattus norvegicus [10]) | Max delta HR (Rattus norvegicus [11]) | Variation (Rattus norvegicus [11])
1 | CN1CC(C2=NCCN2)Oc2cc3c(cc21)CCCC3 (configuration not stated) | -17% | 0.098 µM | -15 mmHg | -9% | > 10 µM | -53 beats min-1 | – | – | – | – | – | – | – | – | – | – | – | –
2 | CN1CC(C2=NCCN2)Oc2ccc(C(F)(F)F)cc21 (configuration not stated) | -43% | 0.263 µM | -32 mmHg | -18% | > 10 µM | -134 beats min-1 | – | – | – | – | – | – | – | – | – | – | – | –
3 | c1cc2c3c(c1)OC(C1=NCCN1)CN3CC2 (configuration not stated) | -25% | 0.0286 µM | -56 mmHg | -30% | > 10 µM | -103 beats min-1 | -48 mmHg | -25% | -50 beats min-1 | -14% | -19 mmHg | -10% | -94 beats min-1 | -27% | – | – | – | –
4 | Cc1cccc2c1OC(C1=NCCN1)CN2C (configuration not stated) | -25% | 0.0073 µM | -24 mmHg | -13% | > 1 µM | -79 beats min-1 | – | – | – | – | – | – | – | – | – | – | – | –
5 | CN1CC(C2=NCCN2)Oc2c1ccc1ccccc21 (configuration not stated) | -24% | – | -14 mmHg | -8% | > 10 µM | -80 beats min-1 | – | – | – | – | – | – | – | – | – | – | – | –
6 | CN1CC(C2=NCCN2)Oc2cc3ccccc3cc21 (configuration not stated) | -11% | 0.402 µM | -17 mmHg | -9% | > 10 µM | -37 beats min-1 | – | – | – | – | – | – | – | – | – | – | – | –
7 | CN1CC(C2=NCCN2)Oc2ccc(F)cc21 (stereo in doubt; 4h) | -44% | 0.104 µM | -6 mmHg | -36% | 5.91 µM | -139 beats min-1 | -56 mmHg | -29% | 25 beats min-1 | 7% | -34 mmHg | -18% | -43 beats min-1 | -12% | -81 mmHg | -44% | -61 beats min-1 | -18%
8 | CCCC1(C2=NCCN2)CN(C)c2ccccc2O1 (configuration not stated) | -17% | > 1 µM | 22 mmHg | 11% | > 1 µM | -56 beats min-1 | – | – | – | – | – | – | – | – | – | – | – | –
9 | Cc1ccc2c3c1CCCN3CC(C1=NCCN1)O2 (configuration not stated) | -25% | 0.23 µM | -17 mmHg | -9% | > 10 µM | -79 beats min-1 | – | – | – | – | – | – | – | – | – | – | – | –
10 | CN1CC(C2=NCCN2)Oc2ccc(F)cc21 (stereo in doubt; (+)4h) | -25% | 0.0682 µM | -50 mmHg | -28% | 2.54 µM | -85 beats min-1 | – | – | – | – | – | – | – | – | – | – | – | –
11 | CN1CC(C2=NCCN2)Oc2ccc(Cl)cc21 (configuration not stated) | -32% | 0.0525 µM | -53 mmHg | -28% | 1.46 µM | -96 beats min-1 | -47 mmHg | -24% | – | – | – | – | -40 beats min-1 | 11% | – | – | – | –
12 | c1cc2c3c(c1)ccn3CC(C1=NCCN1)O2 (configuration not stated) | -14% | 0.36 µM | -24 mmHg | -14% | > 1 µM | -45 beats min-1 | – | – | – | – | – | – | – | – | – | – | – | –
13 | c1ccc2c(c1)NCC(C1=NCCN1)O2 (configuration not stated) | -3% | > 10 µM | -17 mmHg | -9% | > 10 µM | -8 beats min-1 | – | – | – | – | – | – | – | – | – | – | – | –
14 | CN1CC(C)(C2=NCCN2)Oc2ccccc21 (configuration not stated) | -11% | > 1 µM | -17 mmHg | -9% | > 1 µM | -37 beats min-1 | – | – | – | – | – | – | – | – | – | – | – | –
15 | COC(=O)c1ccc2c(c1)N(C)CC(C1=NCCN1)O2 (configuration not stated) | – | 7.5 µM | – | – | > 10 µM | – | – | – | – | – | – | – | – | – | – | – | – | –
16 | Cc1cccc2c1N(C)CC(C1=NCCN1)O2 (configuration not stated) | -16% | 0.145 µM | 47 mmHg | 23% | 4.74 µM | -52 beats min-1 | – | – | – | – | – | – | – | – | – | – | – | –
17 | COc1ccc2c(c1)N(C)CC(C1=NCCN1)O2 (configuration not stated) | -18% | 0.287 µM | -14 mmHg | -8% | > 10 µM | -54 beats min-1 | – | – | – | – | – | – | – | – | – | – | – | –
18 | Cc1ccc2c(c1)OC(C1=NCCN1)CN2C (configuration not stated) | -19% | 0.03 µM | -34 mmHg | -20% | 1 µM | -60 beats min-1 | – | – | – | – | – | – | – | – | – | – | – | –
19 | c1cc2c3c(c1)OC(C1=NCCN1)CN3CCCC2 (configuration not stated) | -22% | 2.15 µM | 21 mmHg | 11% | 4.6 µM | -65 beats min-1 | – | – | – | – | – | – | – | – | – | – | – | –
20 | COc1cc(=O)n2c3c(ccc(C)c13)OC(C1=NCCN1)C2 (configuration not stated) | -6% | 6.8 µM | -1 mmHg | 0% | 9.4 µM | -17 beats min-1 | – | – | – | – | – | – | – | – | – | – | – | –
21 | Cc1cc2c(cc1C)N(C)CC(C1=NCCN1)O2 (configuration not stated) | -33% | 0.026 µM | -8 mmHg | -5% | 5.66 µM | -100 beats min-1 | – | – | – | – | – | – | – | – | – | – | – | –
22 | CN1CC(C2=NCCN2)Oc2ccc(CO)cc21 (configuration not stated) | – | 0.0104 µM | – | – | > 10 µM | – | – | – | – | – | – | – | – | – | – | – | – | –
23 | c1cc2c3c(c1)OC(C1=NCCN1)CN3CCC2 (configuration not stated) | -24% | 0.34 µM | -34 mmHg | -20% | 0.71 µM | -77 beats min-1 | – | – | – | – | – | – | – | – | – | – | – | –
24 | CCOCc1ccc2c(c1)N(C)CC(C1=NCCN1)O2 (configuration not stated) | – | > 1 µM | – | – | > 10 µM | – | – | – | – | – | – | – | – | – | – | – | – | –
25 | CN1CC(C2=NCCN2)Oc2ccc(F)cc21 (single isomer, unassigned; (-)) | -45% | 0.0329 µM | -55 mmHg | -31% | > 1 µM | -143 beats min-1 | – | – | – | – | – | – | – | – | – | – | – | –
26 | COc1cc(=O)n2c3c(cccc13)OC(C1=NCCN1)C2 (configuration not stated) | 4% | 13 µM | -9 mmHg | -5% | > 10 µM | 13 beats min-1 | – | – | – | – | – | – | – | – | – | – | – | –
